# Columns and labels:
# [1] = target: T1, Human immunodeficiency virus type 1 integrase (Human immunodeficiency virus 1, UniProt Q7ZJM1); assay: Inhibition of HIV1 integrase strand transfer activity
# Method in brief: (§1)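 HIV-1 integrase (200 nM final) preincubated 30 min at 30 °C with inhibitor in buffer (pH 7.2 MOPS, NaCl, HEPES, EDTA, DTT, 10% glycerol, 7.5 mM MnCl₂, 0.1 mg/ml BSA, 2-mercaptoethanol, 10% DMSO). 20 nM 5'-³²P-labeled linear oligonucleotide substrate then added for 1 h. Quenched with formamide loading dye; products resolved on denaturing 20% polyacrylamide/urea gel. IC₅₀ reported for each step.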
# [2] = target: T1, Human immunodeficiency virus type 1 integrase; assay: Inhibition of HIV1 integrase 3' processing activity; method in brief: as §1
# UACC-62 = assay: Growth inhibition of human UACC62 cells; type: functional
# Method in brief: (§2)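 Run by the US National Cancer Institute in vitro screen against a panel of 53–57 human tumor cell lines. GI₅₀ is defined as the molar concentration inhibiting 50% net cell growth. TGI is the concentration giving total growth inhibition.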
# NCI-H522 = assay: Growth inhibition of human NCI-H522 cells; type: functional; method in brief: as §2
# SNB-75 = assay: Growth inhibition of human SNB75 cells; type: functional; method in brief: as §2
# EKVX = assay: Growth inhibition of human EKVX cells; type: functional; method in brief: as §2
# SF-268 [3] = assay: (§3) Growth inhibition of human SF268 cells; type: functional; method in brief: as §2
# SNB-19 = assay: Growth inhibition of human SNB19 cells; type: functional; method in brief: as §2
# SF-268 [4] = assay: as §3; type: functional; method in brief: as §2; remark: listed apart in the source
# SN12C = assay: Growth inhibition of human SN12C cells; type: functional; method in brief: as §2
# SR = assay: Growth inhibition of human SR cells; type: functional; method in brief: as §2
# MOLT-4 = assay: Growth inhibition of human MOLT4 cells; type: functional; method in brief: as §2
# M14 = assay: Growth inhibition of human M14 cells; type: functional; method in brief: as §2
# A498 = assay: Growth inhibition of human A498 cells; type: functional; method in brief: as §2
# HOP-62 = assay: Growth inhibition of human HOP62 cells; type: functional; method in brief: as §2
# HCC 2998 = assay: Growth inhibition of human HCC2998 cells; type: functional; method in brief: as §2
# HCT-116 = assay: Growth inhibition of human HCT116 cells; type: functional; method in brief: as §2
# BT-549 = assay: Growth inhibition of human BT549 cells; type: functional; method in brief: as §2
# T47D = assay: Growth inhibition of human T47D cells; type: functional; method in brief: as §2
# CCRF-CEM = assay: Growth inhibition of human CCRF-CEM cells; type: functional; method in brief: as §2
# KM12 = assay: Growth inhibition of human KM12 cells; type: functional; method in brief: as §2
# LOX IMVI = assay: Growth inhibition of human LOX IMVI cells; type: functional; conditions: for GI50 / TGI: Homo sapiens, LOX IMVI; method in brief: as §2
# Malme-3M = assay: Growth inhibition of human MALME-3M cells; type: functional; method in brief: as §2
# SK-MEL-5 = assay: Growth inhibition of human SK-MEL-5 cells; type: functional; method in brief: as §2
# NCI-H322M = assay: Growth inhibition of human NCI-H322M cells; type: functional; method in brief: as §2
# T1 sequence (Q7ZJM1 whole entry): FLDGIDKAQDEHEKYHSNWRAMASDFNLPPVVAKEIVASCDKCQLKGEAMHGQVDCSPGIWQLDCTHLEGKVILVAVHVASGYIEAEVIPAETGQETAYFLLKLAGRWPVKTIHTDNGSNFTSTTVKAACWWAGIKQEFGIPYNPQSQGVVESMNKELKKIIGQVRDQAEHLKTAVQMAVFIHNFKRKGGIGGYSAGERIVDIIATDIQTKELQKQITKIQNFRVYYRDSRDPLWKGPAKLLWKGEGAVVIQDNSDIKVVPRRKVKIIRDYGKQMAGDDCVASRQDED
compound,measurement,setting,value
Cc1cc(S(=O)(=O)Nc2nc3n[nH]cc3c(=O)n2N)c(S)cc1Cl,IC50,[1],> 100 µM
same,IC50,[2],> 100 µM
COc1cc2nc(NS(=O)(=O)c3cc(C)c(Cl)cc3S)n(N)c(=O)c2cc1OC,IC50,[1],> 100 µM
same,IC50,[2],> 100 µM
Cc1cc(S(=O)(=O)Nc2nc3ccccc3c(=O)n2N)c(S)cc1Cl,GI50,UACC-62,19.7 µM
same,TGI,UACC-62,49.2 µM
same,GI50,NCI-H522,19 µM
same,TGI,NCI-H522,50.8 µM
same,GI50,SNB-75,13.3 µM
same,TGI,SNB-75,32.7 µM
same,IC50,[1],> 100 µM
same,IC50,[2],> 100 µM
same,GI50,EKVX,14.8 µM
same,TGI,EKVX,29.2 µM
same,GI50,SF-268 [3],7.2 µM
same,TGI,SF-268 [3],40.1 µM
same,GI50,SNB-19,15.7 µM
same,TGI,SNB-19,47.2 µM
COc1ccc(NC(=O)c2cc(S(=O)(=O)Nc3nc4ccccc4c(=O)[nH]3)c(SCc3ccccc3)cc2Cl)cc1,IC50,[1],93 µM
same,IC50,[2],> 100 µM
Cc1cc(S(=O)(=O)Nc2nc3scc(C)c3c(=O)n2N)c(S)cc1Cl,IC50,[1],81 µM
same,IC50,[2],> 100 µM
Cc1cc(S(=O)(=O)Nc2nc3cscc3c(=O)n2N)c(S)cc1Cl,GI50,SNB-75,15 µM
same,TGI,SNB-75,58.5 µM
same,IC50,[1],43 µM
same,IC50,[2],69 µM
same,GI50,SF-268 [4],17.7 µM
same,TGI,SF-268 [4],68.1 µM
Cc1cc(S(=O)(=O)Nc2nc3cc(-c4ccc(Cl)cc4)sc3c(=O)n2Cc2ccccc2)c(S)cc1Cl,GI50,SN12C,> 100 µM
same,GI50,UACC-62,> 100 µM
same,GI50,SR,> 100 µM
same,GI50,NCI-H522,> 100 µM
same,GI50,SNB-75,> 100 µM
same,GI50,MOLT-4,> 100 µM
same,GI50,M14,> 100 µM
same,GI50,A498,> 100 µM
same,GI50,HOP-62,> 100 µM
same,GI50,HCC 2998,> 100 µM
same,IC50,[1],4 µM
same,GI50,HCT-116,> 100 µM
same,GI50,BT-549,> 100 µM
same,IC50,[2],6 µM
same,GI50,T47D,> 100 µM
same,GI50,SF-268 [4],> 100 µM
same,GI50,CCRF-CEM,> 100 µM
same,GI50,KM12,> 100 µM
same,GI50,EKVX,> 100 µM
same,GI50,LOX IMVI,> 100 µM
same,GI50,Malme-3M,> 100 µM
same,GI50,SK-MEL-5,> 100 µM
same,GI50,SF-268 [3],> 100 µM
same,GI50,SNB-19,> 100 µM
Cc1cc(S(=O)(=O)Nc2nc3cc(-c4ccsc4)sc3c(=O)n2Cc2ccco2)c(S)cc1Cl,GI50,SN12C,> 100 µM
same,GI50,UACC-62,> 100 µM
same,GI50,SR,> 100 µM
same,GI50,NCI-H522,> 100 µM
same,GI50,SNB-75,> 100 µM
same,GI50,NCI-H322M,> 100 µM
same,GI50,MOLT-4,> 100 µM
same,GI50,M14,> 100 µM
same,GI50,A498,> 100 µM
same,GI50,HOP-62,> 100 µM
same,GI50,HCC 2998,> 100 µM
same,IC50,[1],6 µM
same,GI50,HCT-116,> 100 µM
same,GI50,BT-549,> 100 µM
same,IC50,[2],8 µM
same,GI50,T47D,> 100 µM
same,GI50,SF-268 [4],> 100 µM
same,GI50,CCRF-CEM,> 100 µM
same,GI50,KM12,> 100 µM
same,GI50,EKVX,> 100 µM
same,GI50,LOX IMVI,> 100 µM
same,GI50,Malme-3M,> 100 µM
same,GI50,SK-MEL-5,> 100 µM
same,GI50,SF-268 [3],> 100 µM
same,GI50,SNB-19,> 100 µM
Cc1cc(S(=O)(=O)Nc2nc3ccsc3c(=O)n2Cc2ccco2)c(S)cc1Cl,GI50,SR,9.9 µM
same,TGI,SR,29.7 µM
same,GI50,MOLT-4,19.4 µM
same,TGI,MOLT-4,84.2 µM
same,IC50,[1],53 µM
same,IC50,[2],62 µM
Cc1cc(S(=O)(=O)Nc2nc3cc(C(C)(C)C)sc3c(=O)n2Cc2ccccc2)c(S)cc1Cl,IC50,[1],4 µM
same,IC50,[2],22 µM
Cc1cc(S(=O)(=O)Nc2nc3cc(-c4ccccc4)sc3c(=O)n2Cc2ccccc2)c(S)cc1Cl,GI50,SN12C,> 100 µM
same,GI50,UACC-62,> 100 µM
same,GI50,SR,> 100 µM
same,GI50,NCI-H522,> 100 µM
same,GI50,SNB-75,> 100 µM
same,GI50,NCI-H322M,> 100 µM
same,GI50,MOLT-4,> 100 µM
same,GI50,M14,> 100 µM
same,GI50,A498,> 100 µM
same,GI50,HOP-62,> 100 µM
same,GI50,HCC 2998,> 100 µM
same,IC50,[1],6 µM
same,GI50,HCT-116,> 100 µM
same,GI50,BT-549,> 100 µM
same,IC50,[2],9 µM
same,GI50,T47D,> 100 µM
same,GI50,SF-268 [4],> 100 µM
same,GI50,CCRF-CEM,> 100 µM
same,GI50,KM12,> 100 µM
same,GI50,EKVX,> 100 µM
same,GI50,LOX IMVI,> 100 µM
same,GI50,Malme-3M,> 100 µM
same,GI50,SK-MEL-5,> 100 µM
same,GI50,SF-268 [3],> 100 µM
same,GI50,SNB-19,> 100 µM
Cc1cc(S(=O)(=O)Nc2nc3cscc3c(=O)n2Cc2ccccc2)c(S)cc1Cl,GI50,SN12C,16.6 µM
same,TGI,SN12C,54.5 µM
same,GI50,NCI-H322M,18.2 µM
same,TGI,NCI-H322M,45.9 µM
same,GI50,MOLT-4,3.9 µM
same,TGI,MOLT-4,32.5 µM
same,GI50,HOP-62,16.5 µM
same,TGI,HOP-62,39.3 µM
same,GI50,HCC 2998,18.9 µM
same,TGI,HCC 2998,68.5 µM
same,IC50,[1],31 µM
same,IC50,[2],80 µM
same,GI50,T47D,4.5 µM
same,TGI,T47D,40.8 µM
same,GI50,CCRF-CEM,14 µM
same,TGI,CCRF-CEM,47.6 µM
same,GI50,KM12,19.9 µM
same,TGI,KM12,74.7 µM
same,GI50,LOX IMVI,18.2 µM
same,TGI,LOX IMVI,51.6 µM
Cc1cc(S(=O)(=O)Nc2nc3cc(C(C)(C)C)sc3c(=O)n2N)c(S)cc1Cl,IC50,[1],35 µM
same,IC50,[2],60 µM
Cc1cc(S(=O)(=O)Nc2nc3cc(Cl)ccc3c(=O)[nH]2)c(SCc2ccccc2)cc1Cl,IC50,[1],33 µM
same,IC50,[2],47 µM
NC(=O)c1cc(S(=O)(=O)Nc2nc3ccccc3c(=O)[nH]2)c(SCc2ccccc2)cc1Cl,IC50,[1],> 100 µM
same,IC50,[2],> 100 µM
Cc1cc(S(=O)(=O)Nc2nc3ccsc3c(=O)[nH]2)c(SCc2ccccc2)cc1Cl,IC50,[1],70 µM
same,IC50,[2],> 100 µM
Cc1cc(S(=O)(=O)Nc2nc(=O)c3ccccc3n2C)c(SCc2ccccc2)cc1Cl,IC50,[1],90 µM
same,IC50,[2],> 100 µM
Cc1cc(S(=O)(=O)Nc2nc(N)n[nH]2)c(S)cc1Cl,IC50,[1],4.9 µM
same,IC50,[2],4.79 µM
Cc1ccc(NC(=O)c2cc(S(=O)(=O)Nc3nc4ccccc4c(=O)[nH]3)c(SCc3ccccc3)cc2Cl)cc1,IC50,[1],77 µM
same,IC50,[2],> 100 µM
O=C(Nc1ccc(Cl)cc1)c1cc(S(=O)(=O)Nc2nc3ccccc3c(=O)[nH]2)c(SCc2ccccc2)cc1Cl,IC50,[1],52 µM
same,IC50,[2],> 100 µM
O=C(Nc1ccccc1)c1cc(S(=O)(=O)Nc2nc3ccccc3c(=O)[nH]2)c(SCc2ccccc2)cc1Cl,IC50,[1],36 µM
same,IC50,[2],73 µM
Cc1cc(S(=O)(=O)Nc2nc3ccccc3c(=O)[nH]2)c(SCc2ccccc2)cc1Cl,IC50,[1],83 µM
same,IC50,[2],> 100 µM
Cc1cc(S(=O)(=O)Nc2nc3cscc3c(=O)[nH]2)c(SCc2ccccc2)cc1Cl,IC50,[1],78 µM
same,IC50,[2],> 100 µM
Cc1cc(S(=O)(=O)Nc2nc3ccsc3c(=O)n2N)c(S)cc1Cl,IC50,[1],53 µM
same,IC50,[2],65 µM
Cc1cc(S(=O)(=O)Nc2nc3sc(C)c(C)c3c(=O)n2N)c(S)cc1Cl,IC50,[1],39 µM
same,IC50,[2],55 µM
Cc1cc(S(=O)(=O)Nc2nc3ccccc3c(=O)n2Cc2ccco2)c(S)cc1Cl,GI50,SR,19.5 µM
same,TGI,SR,40.7 µM
same,GI50,MOLT-4,18.6 µM
same,TGI,MOLT-4,70.6 µM
same,IC50,[1],42 µM
same,GI50,BT-549,15.7 µM
same,TGI,BT-549,51.9 µM
same,IC50,[2],78 µM
same,GI50,T47D,15 µM
same,TGI,T47D,81.4 µM
same,growth inhibitory concentration,LOX IMVI,16.1 µM
same,TGI,LOX IMVI,59.3 µM
same,GI50,SNB-19,< 0.01 µM
same,TGI,SNB-19,88.8 µM
Cc1cc(S(=O)(=O)Nc2nc3ccsc3c(=O)n2Cc2ccccc2)c(S)cc1Cl,GI50,UACC-62,19.5 µM
same,TGI,UACC-62,44.4 µM
same,GI50,NCI-H322M,19.5 µM
same,TGI,NCI-H322M,48.8 µM
same,GI50,M14,19.8 µM
same,TGI,M14,49.6 µM
same,GI50,A498,14.2 µM
same,TGI,A498,49.3 µM
same,GI50,HOP-62,19.7 µM
same,TGI,HOP-62,46.6 µM
same,IC50,[1],29 µM
same,GI50,HCT-116,19.2 µM
same,TGI,HCT-116,37.7 µM
same,IC50,[2],53 µM
same,GI50,KM12,19.9 µM
same,TGI,KM12,48.2 µM
same,GI50,Malme-3M,19.9 µM
same,TGI,Malme-3M,56.1 µM
same,GI50,SK-MEL-5,12.5 µM
same,TGI,SK-MEL-5,34.2 µM
